Experimental data from different studies.
Lines come from different studies, so protocols differ.
CDK14: Cyclin-dependent kinase 14 (CDK14, Homo sapiens, UniProt O94921)
CDK14 with cyclin Y: Cyclin-dependent kinase 14, with cyclin Y (CDK14, Homo sapiens, UniProt O94921)

| SMILES | target | observed | mode | technique | tested at | quantity | result |
| --- | --- | --- | --- | --- | --- | --- | --- |
| Fc1cccc(-n2cnc3c(NCc4nc5c(F)c(F)ccc5[nH]4)nc(N4CCOCC4)nc32)c1 | CDK14 | binding |  | competition with immobilised ligand | 10 µM | binding vs control | 55% |
| COc1cc(Cl)c(C(=O)N[C@@H](CN[C@H]2CC[C@@H](N)CC2)Cc2ccc(C#N)cc2)cc1-c1ccc(CN[C@H](C)c2ccc(C)cc2)o1 | CDK14 with cyclin Y | enzyme activity | inhibitor |  | 1 µM | remaining activity | 99% |
| Cc1ccc(C(=O)Nc2ccc(CN3CCN(C)CC3)c(C(F)(F)F)c2)cc1C#Cc1cnc2cccnn12 | CDK14 | enzyme activity | inhibitor |  | 23.5 nM | remaining activity | 68% |
| Cc1ccc(C(=O)NCc2ccsc2)cc1C#Cc1cn(C(C)C)c2ncnc(N)c12 | CDK14 with cyclin Y | enzyme activity | inhibitor |  | 1 µM | activity vs control | 92% |
| Nc1ncnc2occ(-c3ccc(NC(=O)Nc4cc(C(F)(F)F)ccc4F)cc3)c12 | CDK14 | cell-free assay | inhibitor |  | 20 µM | remaining signal | 0.1% |
| O=C(Nc1cnn(-c2csc(C(=O)NC3COC3)c2)c1)Nc1ccccc1Cl | CDK14 | enzyme activity | inhibitor |  | 5 µM | remaining activity | 107% |
| CC1CCCN1c1nccc(-c2cnn3ncccc23)n1 (stereo not drawn) | CDK14 | binding |  |  | 1 µM | remaining binding | 100% |
| CN1CC(Oc2cnc(C#N)cc2-c2ccn3nc(NC(=O)C4CC4)cc3c2)C1 | CDK14 with cyclin Y | enzyme activity | inhibitor |  | 1 µM | inhibition | -11% |
| CCC(=N\O)/C(C)=C/c1ccc(F)cc1 | CDK14 | cell-free assay |  | competition with immobilised ligand | 1 µM | remaining binding | 91% |
| Cc1sc(C(=O)NC2COC2)cc1-n1cc(NC(=O)Nc2c(F)cccc2Cl)cn1 | CDK14 | enzyme activity | inhibitor |  | 10 µM | remaining activity | 100% |
| Cn1nc(C(F)(F)F)cc1-c1cnc(N2CCc3cc(S(=O)(=O)Nc4c(F)cc(Cl)cc4F)cc(N4CCCC4=O)c32)nc1 | CDK14 | cell-free assay |  | competition with immobilised ligand | 1 µM | remaining binding | 100% |
| O=[N+]([O-])c1cccc2[nH]c(CNc3nc(N4CCOCC4)nc4c3ncn4-c3ccsc3)nc12 | CDK14 | binding |  | competition with immobilised ligand | 10 µM | binding vs control | 40% |
